From ChEMBL document CHEMBL1800061 (J Med Chem, 2010)
The source made the active and inactive calls. The calls are words filed in the database; no cut-off is given here.

What was measured:
[1] = molecular target: Cyclin-dependent kinase 1 (Homo sapiens) (UniProt P06493); assay: Inhibition of CDK1-mediated phosphorylation of RB protein in human HCT116 cells after 4 hrs by immunoblotting analysis; assay type: cell-based; details: HCT-116
How it was run: (§1)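 HCT116 colon cancer cells were kept in DMEM with 10% FCS. Cells (8×10^5) were plated, dosed 24 h later, and exposed for 4 or 24 h. Whole-cell lysates were made in RIPA buffer with phosphatase and protease inhibitor cocktails and normalised by BCA protein assay. They were immunoblotted for phospho-sites, total proteins and cyclins.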

[2] = Bioavailability in mouse at 10 mg/kg, ip; assay type: ADME, organism-based; details: in vivo
How it was run: (§2)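 Mice given 10 mg/kg by the ip, iv or oral route. Plasma levels were measured at 8 time points, with 3 animals per route for po and iv. Parameters came from a noncompartmental model. AUCINF was extrapolated to infinity, and bioavailability was calculated from AUCINF. The terminal slope used 3 points.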

[3] = AUC (0 to last) in mouse at 10 mg/kg, po; assay type: ADME, organism-based; design: dose 10 mg/kg, route oral, time 0 - last; details: plasma; how it was run: as §2
[4] = molecular target: Cyclin-dependent kinase 9 (Homo sapiens) (UniProt P50750); assay: Inhibition of CDK9-mediated phosphorylation at Ser2 in C-terminal domain of RNA polymerase 2 in human HCT116 cells after 4 hrs by immunoblotting analysis; assay type: cell-based; details: HCT-116; how it was run: as §1
[5] = molecular target: Insulin receptor-related protein (Homo sapiens, UniProt P14616); assay: Inhibition of IRR
Mus musculus [6] = assay: Inhibition of cyclin-dependent kinase substrate RB phosphorylation in nude BALB/c mouse PBMC at 75 to 100 mg/kg, po measured after 24 hrs by immunostaining and flow cytometric analysis; assay type: organism-based; design: dose 75-100 mg/kg, route oral; details: in vivo
How it was run: (§3)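 Seven-week-old female nu/nu-BALB/c nude mice got a single oral gavage (vehicle 28% PEG300/5% dimethylacetamide/10% HPB cyclodextrin in water). Blood was taken by cardiac puncture at 6 h or 24 h, red cells were lysed, and PBMC were fixed and permeabilized. Cells were stained with Rb, Rb pThr821, PolII or PolII pSer2 antibodies plus an Alexa488 secondary, then read by flow cytometry; n=4 (n=3 at 100 mg/kg).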

Mus musculus [7] = assay: Inhibition of cyclin-dependent kinase substrate […] phosphorylation at Ser2 in nude BALB/c mouse PBMC at 25 mg/kg, po measured after 6 hrs by immunostaining and flow cytometric analysis; assay type: functional; how it was run: as §3
[8] = molecular target: Mitogen-activated protein kinase 1 (Homo sapiens, UniProt P28482); assay: Inhibition of ERK2
[9] = Antiproliferative activity against human NCI60 cells after 72 hrs by sulforhodamine B assay; assay type: functional; details: NCI60, 72 h
[10] = molecular target: Dual specificity mitogen-activated protein kinase kinase 1 (Homo sapiens) (UniProt Q02750); assay: Inhibition of MKK1 assessed as residual enzyme activity at 10 uM
[11] = molecular target: Mitogen-activated protein kinase 8 (Homo sapiens) (UniProt P45983); assay: Inhibition of JNK1 assessed as residual enzyme activity at 10 uM
[12] = molecular target: Serine/threonine-protein kinase PAK 4 (Homo sapiens) (UniProt O96013); assay: Inhibition of PAK4 assessed as residual enzyme activity at 10 uM
[13] = molecular target: Serine/threonine-protein kinase Chk1 (Homo sapiens) (UniProt O14757); assay: Inhibition of CHK1 assessed as residual enzyme activity at 10 uM
[14] = molecular target: Mitogen-activated protein kinase 3 (Homo sapiens, UniProt P27361); assay: Inhibition of ERK1 assessed as residual enzyme activity at 10 uM
Mus musculus [15] = assay: Inhibition of cyclin-dependent kinase substrate RB phosphorylation at Thr 821 in nude BALB/c mouse PBMC at 25 mg/kg, po measured after 6 hrs by immunostaining and flow cytometric analysis; assay type: functional; how it was run: as §3
[16] = Plasma protein binding in human at 10 uM; assay type: ADME, cell-free; details: read-out: PPB (converted)
How it was run: (§4)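 Plasma protein binding in human and mouse plasma, test concentration 10 μM. Reported as percent bound, mean (range).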

MCF7 [17] = assay: Cell cycle arrest in human MCF7 cells assessed as concomitant increase in cells at S phase at 1 to 10 umol/L after 24 hrs by propidium iodide staining based flow cytometric analysis; assay type: functional
[18] = molecular target: Mitogen-activated protein kinase 15 (Homo sapiens) (UniProt Q8TD08); assay: Inhibition of ERK8 at 10 umol/L
MCF7 [19] = assay: Antitumor activity against human MCF7 cells xenografted in nude BALB/c mouse assessed as decrease in tumor volume at 10 mg/kg, ip bid for 14 days relative to control on day 1; assay type: functional; details: route intraperitoneal
How it was run: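 Randomised nude mice bearing MCF-7 tumours were injected intraperitoneally twice daily with 5 or 10 mg/kg (10 or 20 mg/kg/day) for 14 days. The control group received vehicle. Tumour volume was expressed relative to each animal's own day 1 volume.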

[20] = molecular target: Ribosomal protein S6 kinase beta-1 (Homo sapiens) (UniProt P23443); assay: Inhibition of S6K1 assessed as residual enzyme activity at 10 uM
[21] = molecular target: Ribosomal protein S6 kinase alpha-3 (Homo sapiens) (UniProt P51812); assay: Inhibition of RSK2 assessed as residual enzyme activity at 10 uM
[22] = Lipophilicity, log D of the compound in n-octanol:PBS at pH 7.4; assay type: physicochemical
[23] = molecular target: Cyclin-dependent kinase 4 (Homo sapiens) (UniProt P11802); assay: Inhibition of CDK4-mediated phosphorylation of […] in human HCT116 cells after 4 hrs by immunoblotting analysis; assay type: cell-based; details: HCT-116; how it was run: as §1
[24] = molecular target: Serine/threonine-protein kinase TBK1 (Homo sapiens) (UniProt Q9UHD2); assay: Inhibition of TBK1 assessed as residual enzyme activity at 10 uM
[25] = Apparent permeability from apical to basolateral side in […] TC7 cells at 10 umol/L and pH 6.5/7.4; assay type: ADME, cell-based; details: Caco-2, pH 6.5
How it was run: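 A-to-B permeability was measured across TC7 monolayers at pH 6.5/7.4 with a 10 μmol/L test concentration. Recovery was recorded, and propranolol served as the control.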

[26] = molecular target: G1/S-specific cyclin-D1 (Homo sapiens) (UniProt P24385); assay: Inhibition of cyclin D1-mediated phosphorylation of RB protein in human HCT116 cells after 4 hrs by immunoblotting analysis; assay type: cell-based; details: HCT-116
How it was run: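 HCT116 cells grown in DMEM with 10% FCS were plated at 8×10^5 per dish and treated after 24 h with compound in DMSO. Lysis was done 4 h later in RIPA buffer with phosphatase and protease inhibitor cocktails, and protein was quantified by BCA. Whole-cell lysates were immunoblotted for phospho-RB (Ser-780, Ser-795, Ser-801, Ser-807/811, Thr-821) and RNA polymerase II CTD Ser-2.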

[27] = molecular target: Protein kinase C zeta type (Homo sapiens) (UniProt Q05513); assay: Inhibition of PKCzeta assessed as residual enzyme activity at 10 uM
SAOS-2 = assay: Antiproliferative activity against human Saos2 cells after 72 hrs by sulforhodamine B assay; assay type: functional; details: SAOS-2, 72 h
How it was run: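 Cell lines were grown in DMEM with 10% FCS and treated with increasing concentrations for 72 h. Growth was read by sulforhodamine B staining and GI50 was derived. Values are means of at least three replicates with SD.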

[28] = molecular target: Serine/threonine-protein kinase 26 (Homo sapiens) (UniProt Q9P289); assay: Inhibition of MST4 assessed as residual enzyme activity at 10 uM
[29] = Plasma protein binding in mouse at 10 uM; assay type: ADME, cell-free; details: read-out: PPB (converted); how it was run: as §4

Serine/threonine-protein kinase 26 (Homo sapiens), sequence (Q9P289 2-416 limits assumed): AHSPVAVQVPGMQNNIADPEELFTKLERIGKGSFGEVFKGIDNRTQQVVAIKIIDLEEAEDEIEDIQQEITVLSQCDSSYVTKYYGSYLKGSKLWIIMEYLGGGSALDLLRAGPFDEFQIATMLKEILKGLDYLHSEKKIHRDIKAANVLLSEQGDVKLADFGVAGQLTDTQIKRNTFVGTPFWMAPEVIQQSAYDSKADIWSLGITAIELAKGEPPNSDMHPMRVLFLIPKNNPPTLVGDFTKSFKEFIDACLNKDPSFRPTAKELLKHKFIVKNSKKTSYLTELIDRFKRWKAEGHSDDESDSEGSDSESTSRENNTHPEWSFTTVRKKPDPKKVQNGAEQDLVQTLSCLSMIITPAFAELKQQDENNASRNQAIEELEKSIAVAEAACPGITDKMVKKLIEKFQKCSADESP
Mitogen-activated protein kinase 3, sequence (P27361 whole entry): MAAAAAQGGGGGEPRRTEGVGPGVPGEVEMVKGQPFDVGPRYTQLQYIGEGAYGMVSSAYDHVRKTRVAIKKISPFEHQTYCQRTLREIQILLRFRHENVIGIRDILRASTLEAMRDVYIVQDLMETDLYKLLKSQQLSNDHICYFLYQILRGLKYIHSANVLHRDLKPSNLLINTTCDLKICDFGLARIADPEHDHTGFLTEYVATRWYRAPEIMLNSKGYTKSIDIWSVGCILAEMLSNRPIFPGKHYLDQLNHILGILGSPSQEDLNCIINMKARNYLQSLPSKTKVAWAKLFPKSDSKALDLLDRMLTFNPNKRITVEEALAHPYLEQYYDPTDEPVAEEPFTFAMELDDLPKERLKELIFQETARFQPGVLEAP
Ribosomal protein S6 kinase beta-1 (Homo sapiens), sequence (P23443 whole entry, looked up): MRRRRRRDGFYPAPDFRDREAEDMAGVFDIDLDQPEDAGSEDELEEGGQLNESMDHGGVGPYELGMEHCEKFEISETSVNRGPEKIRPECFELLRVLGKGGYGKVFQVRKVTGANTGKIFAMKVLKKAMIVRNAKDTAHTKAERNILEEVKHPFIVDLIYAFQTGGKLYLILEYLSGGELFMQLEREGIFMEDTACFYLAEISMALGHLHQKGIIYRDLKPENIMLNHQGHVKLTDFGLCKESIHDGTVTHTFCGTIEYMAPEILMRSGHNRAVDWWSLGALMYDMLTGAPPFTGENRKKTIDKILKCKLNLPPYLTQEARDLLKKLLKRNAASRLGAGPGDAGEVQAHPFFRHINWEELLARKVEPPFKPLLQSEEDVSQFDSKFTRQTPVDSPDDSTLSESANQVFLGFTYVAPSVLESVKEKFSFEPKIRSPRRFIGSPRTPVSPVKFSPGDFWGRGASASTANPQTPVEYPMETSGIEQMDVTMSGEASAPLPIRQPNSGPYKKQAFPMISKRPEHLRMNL
Mitogen-activated protein kinase 15 (Homo sapiens), sequence (Q8TD08 whole entry): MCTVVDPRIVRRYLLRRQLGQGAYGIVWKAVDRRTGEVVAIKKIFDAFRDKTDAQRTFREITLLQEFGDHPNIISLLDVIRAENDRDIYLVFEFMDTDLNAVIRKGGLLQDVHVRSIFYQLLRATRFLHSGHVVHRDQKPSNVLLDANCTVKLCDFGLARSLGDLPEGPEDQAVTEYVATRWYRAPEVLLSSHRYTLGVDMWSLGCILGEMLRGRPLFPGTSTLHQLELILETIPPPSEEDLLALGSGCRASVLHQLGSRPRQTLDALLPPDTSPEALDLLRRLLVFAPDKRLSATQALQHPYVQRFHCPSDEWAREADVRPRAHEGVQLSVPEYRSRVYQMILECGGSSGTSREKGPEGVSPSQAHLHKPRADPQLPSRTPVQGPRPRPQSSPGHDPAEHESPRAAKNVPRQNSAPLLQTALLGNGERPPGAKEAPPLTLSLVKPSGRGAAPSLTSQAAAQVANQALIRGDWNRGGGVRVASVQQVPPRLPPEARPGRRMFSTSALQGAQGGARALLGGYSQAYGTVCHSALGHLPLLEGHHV
Insulin receptor-related protein, sequence (P14616 27-742 limits assumed): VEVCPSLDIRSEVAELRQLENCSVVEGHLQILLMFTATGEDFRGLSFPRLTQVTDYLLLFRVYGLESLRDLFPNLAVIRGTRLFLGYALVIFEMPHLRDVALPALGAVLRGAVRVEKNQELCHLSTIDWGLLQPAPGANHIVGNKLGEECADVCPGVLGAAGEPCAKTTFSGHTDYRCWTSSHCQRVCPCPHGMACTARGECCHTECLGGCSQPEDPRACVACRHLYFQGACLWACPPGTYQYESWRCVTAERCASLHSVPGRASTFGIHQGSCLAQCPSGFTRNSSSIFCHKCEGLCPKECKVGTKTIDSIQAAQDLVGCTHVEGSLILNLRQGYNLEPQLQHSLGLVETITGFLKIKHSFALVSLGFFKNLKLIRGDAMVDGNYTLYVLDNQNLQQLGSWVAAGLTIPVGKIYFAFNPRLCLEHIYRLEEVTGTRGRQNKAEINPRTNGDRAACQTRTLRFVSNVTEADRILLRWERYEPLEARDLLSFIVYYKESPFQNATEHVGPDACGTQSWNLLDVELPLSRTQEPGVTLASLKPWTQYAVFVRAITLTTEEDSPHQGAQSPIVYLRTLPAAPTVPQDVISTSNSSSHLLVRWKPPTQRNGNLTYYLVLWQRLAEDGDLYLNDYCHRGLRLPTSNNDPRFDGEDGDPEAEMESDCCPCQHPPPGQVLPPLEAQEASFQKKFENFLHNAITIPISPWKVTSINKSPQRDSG
Insulin receptor-related protein, sequence (P14616 747-1297 limits assumed): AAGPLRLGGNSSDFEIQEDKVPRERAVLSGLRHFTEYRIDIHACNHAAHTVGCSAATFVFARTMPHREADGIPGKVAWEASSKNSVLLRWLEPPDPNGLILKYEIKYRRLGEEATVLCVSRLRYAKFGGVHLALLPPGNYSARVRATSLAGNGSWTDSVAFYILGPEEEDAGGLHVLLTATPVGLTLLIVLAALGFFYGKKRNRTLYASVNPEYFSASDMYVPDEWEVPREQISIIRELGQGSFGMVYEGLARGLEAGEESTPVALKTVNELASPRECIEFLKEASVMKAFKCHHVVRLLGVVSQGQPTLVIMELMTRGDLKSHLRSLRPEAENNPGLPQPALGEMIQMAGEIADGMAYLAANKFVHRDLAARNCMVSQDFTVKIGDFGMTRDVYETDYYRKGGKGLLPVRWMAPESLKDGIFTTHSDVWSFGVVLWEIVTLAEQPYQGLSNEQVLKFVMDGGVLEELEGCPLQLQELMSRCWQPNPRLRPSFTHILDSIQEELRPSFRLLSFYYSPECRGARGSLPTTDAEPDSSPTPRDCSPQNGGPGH
Cyclin-dependent kinase 9 (Homo sapiens), sequence (P50750 whole entry, the tested form may be a part): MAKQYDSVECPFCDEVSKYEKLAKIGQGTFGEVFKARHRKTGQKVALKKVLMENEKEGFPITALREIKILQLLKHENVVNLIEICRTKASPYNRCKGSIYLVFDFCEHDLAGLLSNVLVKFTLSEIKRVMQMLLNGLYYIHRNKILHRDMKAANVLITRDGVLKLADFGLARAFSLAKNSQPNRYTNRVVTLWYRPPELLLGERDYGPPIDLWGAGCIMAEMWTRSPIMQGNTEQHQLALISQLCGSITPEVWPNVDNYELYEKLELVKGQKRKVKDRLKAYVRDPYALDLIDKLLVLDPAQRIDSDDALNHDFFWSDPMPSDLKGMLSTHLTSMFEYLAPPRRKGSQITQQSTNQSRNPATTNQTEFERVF
Mitogen-activated protein kinase 1, sequence (P28482 whole entry): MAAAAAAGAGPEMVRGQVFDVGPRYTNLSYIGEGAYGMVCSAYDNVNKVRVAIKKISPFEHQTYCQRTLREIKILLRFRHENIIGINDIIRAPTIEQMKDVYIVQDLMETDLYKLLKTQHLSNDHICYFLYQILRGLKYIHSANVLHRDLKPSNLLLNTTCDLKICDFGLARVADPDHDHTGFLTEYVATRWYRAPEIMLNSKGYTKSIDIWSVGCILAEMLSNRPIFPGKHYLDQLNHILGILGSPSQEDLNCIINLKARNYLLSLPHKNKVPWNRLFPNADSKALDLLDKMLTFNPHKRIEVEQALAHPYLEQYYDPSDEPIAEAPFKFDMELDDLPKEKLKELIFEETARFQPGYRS
Serine/threonine-protein kinase TBK1 (Homo sapiens), sequence (Q9UHD2 whole entry): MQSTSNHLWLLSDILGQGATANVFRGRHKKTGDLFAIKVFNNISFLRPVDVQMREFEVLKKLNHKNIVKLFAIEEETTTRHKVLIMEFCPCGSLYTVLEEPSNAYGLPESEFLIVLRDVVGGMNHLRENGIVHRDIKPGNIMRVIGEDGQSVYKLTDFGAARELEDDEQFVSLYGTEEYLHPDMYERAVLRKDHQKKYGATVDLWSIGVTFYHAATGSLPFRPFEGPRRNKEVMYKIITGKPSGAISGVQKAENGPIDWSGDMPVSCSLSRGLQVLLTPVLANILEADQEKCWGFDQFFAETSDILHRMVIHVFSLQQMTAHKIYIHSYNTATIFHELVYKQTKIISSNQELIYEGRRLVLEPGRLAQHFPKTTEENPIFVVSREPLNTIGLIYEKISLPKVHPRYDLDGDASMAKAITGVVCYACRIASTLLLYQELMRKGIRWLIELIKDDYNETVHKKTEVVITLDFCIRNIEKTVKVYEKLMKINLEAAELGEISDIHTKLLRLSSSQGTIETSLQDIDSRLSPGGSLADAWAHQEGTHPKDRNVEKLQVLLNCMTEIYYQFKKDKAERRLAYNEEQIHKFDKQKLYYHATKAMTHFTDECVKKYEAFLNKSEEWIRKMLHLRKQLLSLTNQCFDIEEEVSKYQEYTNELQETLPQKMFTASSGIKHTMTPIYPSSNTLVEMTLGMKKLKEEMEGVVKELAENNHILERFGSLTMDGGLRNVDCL
G1/S-specific cyclin-D1 (Homo sapiens), sequence (P24385 whole entry): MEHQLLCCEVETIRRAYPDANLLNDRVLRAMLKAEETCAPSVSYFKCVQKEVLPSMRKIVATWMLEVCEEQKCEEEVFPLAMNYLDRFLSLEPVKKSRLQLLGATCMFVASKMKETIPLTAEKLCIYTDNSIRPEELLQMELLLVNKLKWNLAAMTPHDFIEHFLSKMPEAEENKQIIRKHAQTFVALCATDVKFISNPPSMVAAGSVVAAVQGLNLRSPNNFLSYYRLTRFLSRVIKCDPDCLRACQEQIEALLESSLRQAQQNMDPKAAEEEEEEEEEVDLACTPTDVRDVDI

SMILES: CC(C)c1cnn2c(NCc3ccccc3)cc(N[C@@H](CO)[C@H](O)CO)nc12
- inhibition [1]: inactive
- bioavailability [2]: 73%
- AUC(0-t) [3]: 32000 ng·h/mL
- inhibition [4]: Active
- IC50 [5]: 1800 nM
- inhibition (INH) (Mus musculus [6]): Not Active
- inhibition in vivo at 25 mg/kg (Mus musculus [7]): 25%
- IC50 [8]: 3110 nM
- GI50 [9]: < 1000 nM
- Activity [10]: 65%
- Activity [11]: 93%
- Activity [12]: 55%
- Activity [13]: 98%
- Activity [14]: 42%
- inhibition in vivo at 25 mg/kg (Mus musculus [15]): 60%
- fraction unbound at 10 µM [16]: 0.057
- Activity (MCF7 [17]): Active
- inhibition [18]: 74%
- inhibition in vivo at 10 mg/kg (MCF7 [19]): 40%
- Activity [20]: 77%
- Activity [21]: 90%
- logD [22]: 3
- inhibition [23]: inactive
- Activity [24]: 87%
- Papp A→B at 10 µM [25]: 9.7 ×10⁻⁶ cm/s
- inhibition [26]: inactive
- Activity [27]: 64%
- GI50 (SAOS-2): 250 nM
- Activity [28]: 92%
- fraction unbound at 10 µM [29]: 0.117
